Reference: ChEMBL document CHEMBL3352416, “Discovery of carbohybrid-based 2-aminopyrimidine analogues as a new class of rapid-acting antimalarial agents using image-based cytological profiling assay” (J Med Chem, 2014)
Activity calls are given as the source filed them. No cut-off for these calls is given here.

Assays:
[1] = Cytotoxicity against human HepG2 cells after 48 hrs by resazurin based assay; format: cell-based
How it was run: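 Cells grown in DMEM with 10% FBS and 1% antibiotic-antimycotic at 37 °C, 5% CO2. Viability read by resazurin reduction. CC50 derived; amphotericin B used as positive cytotoxicity control.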

Plasmodium falciparum [2] = test: Antimalarial activity against Plasmodium falciparum HB3 assessed as reduction in culture parasitaemia level at 10 uM treated at 42 hrs post-invasion for 24 hrs by automated image mining based cytological profiling assay; format: functional
How it was run: (§1)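 Tightly synchronized cultures exposed from the 42 hpi mid-schizont point for 24 h to 10 µM final. Host cells stained with wheat germ agglutinin-AlexaFluor 488, parasite nuclei with DAPI and live-parasite mitochondria with Mitotracker Red CMXRos. Infected and viable parasitaemia and stage proportions quantified by automated image mining. Stage accumulation indices and parasitaemia reduction index derived.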

Plasmodium falciparum [3] = test: Antimalarial activity against Plasmodium falciparum W2 assessed as reduction in culture parasitaemia level at 10 uM treated at 42 hrs post-invasion for 24 hrs by automated image mining based cytological profiling assay; format: functional, organism-based; how it was run: as §1
Plasmodium falciparum [4] = test: Antimalarial activity against tightly synchronized Plasmodium falciparum HB3 assessed as parasite stage accumulation index at schizonts stages at 10 uM treated at 18 hrs post-invasion for continuous duration of 36 hrs by automated image mining based cytological profiling assay; format: functional
How it was run: (§2)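 Tightly synchronized cultures exposed to 10 µM final from 6 hpi (early ring), 18 hpi (late ring) or 30 hpi (mid-trophozoite) for a continuous 36 h. Erythrocytes stained with WGA-AlexaFluor 488, parasite nuclei with DAPI, functional mitochondria with Mitotracker Red CMXRos. Stages (early rings, late rings, trophozoites, schizonts) classified by nuclear spot number and size. Viable parasitaemia and stage accumulation index obtained by automated image analysis.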

Plasmodium falciparum [5] = test: Antimalarial activity against tightly synchronized Plasmodium falciparum HB3 assessed as parasite stage accumulation index at schizonts stages at 10 uM treated at 30 hrs post-invasion for continuous duration of 36 hrs by automated image mining based cytological profiling assay; format: functional
Plasmodium falciparum [6] = test: Antimalarial activity against tightly synchronized Plasmodium falciparum K1 assessed as parasite stage accumulation index at trophozoites stages at 10 uM treated at 6 hrs post-invasion for continuous duration of 36 hrs by automated image mining based cytological profiling assay; format: functional
Plasmodium falciparum [7] = test: Antimalarial activity against Plasmodium falciparum W2 assessed as reduction in parasite stage accumulation index at 10 uM treated at 42 hrs post-invasion for 24 hrs by automated image mining based cytological profiling assay; format: functional, organism-based; how it was run: as §1
Plasmodium falciparum [8] = test: Antimalarial activity against tightly synchronized Plasmodium falciparum K1 assessed as parasite stage accumulation index at late ring stages at 10 uM treated at 6 hrs post-invasion for continuous duration of 36 hrs by automated image mining based cytological profiling assay; format: functional
Plasmodium falciparum [9] = test: Antimalarial activity against Plasmodium falciparum HB3 assessed as reduction in parasite stage accumulation index at 10 uM treated at 42 hrs post-invasion for 24 hrs by automated image mining based cytological profiling assay; format: functional; how it was run: as §1
Plasmodium falciparum [10] = test: Antimalarial activity against tightly synchronized Plasmodium falciparum HB3 assessed as parasite stage accumulation index at trophozoites stages at 10 uM treated at 30 hrs post-invasion for continuous duration of 36 hrs by automated image mining based cytological profiling assay; format: functional
Plasmodium falciparum [11] = test: Antimalarial activity against tightly synchronized Plasmodium falciparum W2 assessed as parasite stage accumulation index at trophozoites stages at 10 uM treated at 30 hrs post-invasion for continuous duration of 36 hrs by automated image mining based cytological profiling assay; format: functional; how it was run: as §2
Plasmodium falciparum [12] = test: Antimalarial activity against tightly synchronized Plasmodium falciparum W2 assessed as parasite stage accumulation index at trophozoites stages at 10 uM treated at 6 hrs post-invasion for continuous duration of 36 hrs by automated image mining based cytological profiling assay; format: functional
Plasmodium falciparum [13] = test: Antimalarial activity against tightly synchronized Plasmodium falciparum HB3 assessed as parasite stage accumulation index at late ring stages at 10 uM treated at 6 hrs post-invasion for continuous duration of 36 hrs by automated image mining based cytological profiling assay; format: functional; how it was run: as §2
Plasmodium falciparum [14] = test: Antimalarial activity against tightly synchronized Plasmodium falciparum W2 assessed as parasite stage accumulation index at schizonts stages at 10 uM treated at 6 hrs post-invasion for continuous duration of 36 hrs by automated image mining based cytological profiling assay; format: functional; how it was run: as §2
Plasmodium falciparum [15] = test: Antimalarial activity against Plasmodium falciparum K1 assessed as reduction in parasite stage accumulation index at 10 uM treated at 42 hrs post-invasion for 24 hrs by automated image mining based cytological profiling assay; format: functional, organism-based; how it was run: as §1
Plasmodium falciparum [16] = test: Antimalarial activity against tightly synchronized Plasmodium falciparum W2 assessed as parasite stage accumulation index at schizonts stages at 10 uM treated at 18 hrs post-invasion for continuous duration of 36 hrs by automated image mining based cytological profiling assay; format: functional
Plasmodium falciparum [17] = test: Antimalarial activity against tightly synchronized Plasmodium falciparum HB3 assessed as parasite stage accumulation index at late ring stages at 10 uM treated at 18 hrs post-invasion for continuous duration of 36 hrs by automated image mining based cytological profiling assay; format: functional; how it was run: as §2
Plasmodium falciparum [18] = test: Antimalarial activity against tightly synchronized Plasmodium falciparum HB3 assessed as parasite stage accumulation index at trophozoites stages at 10 uM treated at 18 hrs post-invasion for continuous duration of 36 hrs by automated image mining based cytological profiling assay; format: functional; how it was run: as §2
Plasmodium falciparum [19] = test: Antimalarial activity against tightly synchronized Plasmodium falciparum K1 assessed as parasite stage accumulation index at schizonts stages at 10 uM treated at 30 hrs post-invasion for continuous duration of 36 hrs by automated image mining based cytological profiling assay; format: functional; how it was run: as §2
Plasmodium falciparum [20] = test: Antimalarial activity against tightly synchronized Plasmodium falciparum HB3 assessed as parasite stage accumulation index at schizonts stages at 10 uM treated at 6 hrs post-invasion for continuous duration of 36 hrs by automated image mining based cytological profiling assay; format: functional; how it was run: as §2
Plasmodium falciparum [21] = test: Antimalarial activity against tightly synchronized Plasmodium falciparum HB3 assessed as parasite stage accumulation index at trophozoites stages at 10 uM treated at 6 hrs post-invasion for continuous duration of 36 hrs by automated image mining based cytological profiling assay; format: functional; how it was run: as §2
Plasmodium falciparum [22] = test: Antimalarial activity against tightly synchronized Plasmodium falciparum W2 assessed as parasite stage accumulation index at trophozoites stages at 10 uM treated at 18 hrs post-invasion for continuous duration of 36 hrs by automated image mining based cytological profiling assay; format: functional
Plasmodium falciparum [23] = test: Antimalarial activity against Plasmodium falciparum K1 assessed as increase in schizonts parasite stage accumulation index at 10 uM treated at 42 hrs post-invasion for 24 hrs by automated image mining based cytological profiling assay; format: functional, organism-based; how it was run: as §1
Plasmodium falciparum [24] = test: Antimalarial activity against tightly synchronized Plasmodium falciparum K1 assessed as parasite stage accumulation index at schizonts stages at 10 uM treated at 6 hrs post-invasion for continuous duration of 36 hrs by automated image mining based cytological profiling assay; format: functional; how it was run: as §2
Plasmodium falciparum [25] = test: Antimalarial activity against tightly synchronized Plasmodium falciparum W2 assessed as parasite stage accumulation index at late ring stages at 10 uM treated at 6 hrs post-invasion for continuous duration of 36 hrs by automated image mining based cytological profiling assay; format: functional
Plasmodium falciparum [26] = test: Antimalarial activity against Plasmodium falciparum K1 assessed as reduction in culture parasitaemia level at 10 uM treated at 42 hrs post-invasion for 24 hrs by automated image mining based cytological profiling assay; format: functional, organism-based; how it was run: as §1
Plasmodium falciparum [27] = test: Antimalarial activity against tightly synchronized Plasmodium falciparum W2 assessed as parasite stage accumulation index at early ring stages at 10 uM treated at 6 hrs post-invasion for continuous duration of 36 hrs by automated image mining based cytological profiling assay; format: functional; how it was run: as §2
Plasmodium falciparum [28] = test: Antimalarial activity against Plasmodium falciparum HB3 assessed as increase in schizonts parasite stage accumulation index at 10 uM treated at 42 hrs post-invasion for 24 hrs by automated image mining based cytological profiling assay; format: functional; how it was run: as §1
Plasmodium falciparum [29] = test: Antimalarial activity against tightly synchronized Plasmodium falciparum W2 assessed as parasite stage accumulation index at late ring stages at 10 uM treated at 18 hrs post-invasion for continuous duration of 36 hrs by automated image mining based cytological profiling assay; format: functional; how it was run: as §2
Plasmodium falciparum [30] = test: Antimalarial activity against tightly synchronized Plasmodium falciparum K1 assessed as parasite stage accumulation index at trophozoites stages at 10 uM treated at 18 hrs post-invasion for continuous duration of 36 hrs by automated image mining based cytological profiling assay; format: functional; how it was run: as §2
Plasmodium falciparum [31] = test: Antimalarial activity against tightly synchronized Plasmodium falciparum K1 assessed as parasite stage accumulation index at schizonts stages at 10 uM treated at 18 hrs post-invasion for continuous duration of 36 hrs by automated image mining based cytological profiling assay; format: functional; how it was run: as §2
Plasmodium falciparum [32] = test: Antimalarial activity against tightly synchronized Plasmodium falciparum W2 assessed as parasite stage accumulation index at schizonts stages at 10 uM treated at 30 hrs post-invasion for continuous duration of 36 hrs by automated image mining based cytological profiling assay; format: functional
Plasmodium falciparum [33] = test: Antimalarial activity against tightly synchronized Plasmodium falciparum K1 assessed as parasite stage accumulation index at late ring stages at 10 uM treated at 18 hrs post-invasion for continuous duration of 36 hrs by automated image mining based cytological profiling assay; format: functional; how it was run: as §2
Plasmodium falciparum [34] = test: Antimalarial activity against Plasmodium falciparum W2 assessed as increase in schizonts parasite stage accumulation index at 10 uM treated at 42 hrs post-invasion for 24 hrs by automated image mining based cytological profiling assay; format: functional, organism-based; how it was run: as §1
Plasmodium falciparum [35] = test: Antimalarial activity against tightly synchronized Plasmodium falciparum K1 assessed as parasite stage accumulation index at trophozoites stages at 10 uM treated at 30 hrs post-invasion for continuous duration of 36 hrs by automated image mining based cytological profiling assay; format: functional; how it was run: as §2
Plasmodium falciparum [36] = test: Antimalarial activity against tightly synchronized Plasmodium falciparum K1 assessed as parasite stage accumulation index at early ring stages at 10 uM treated at 6 hrs post-invasion for continuous duration of 36 hrs by automated image mining based cytological profiling assay; format: functional; how it was run: as §2
Plasmodium falciparum [37] = test: Antimalarial activity against tightly synchronized Plasmodium falciparum HB3 assessed as parasite stage accumulation index at early ring stages at 10 uM treated at 6 hrs post-invasion for continuous duration of 36 hrs by automated image mining based cytological profiling assay; format: functional

C[C@@H]1[C@H](O)[C@@H](C)/C=C/C=C/C=C/C=C/C=C/C=C/C=C/[C@H](O[C@@H]2O[C@H](C)[C@@H](O)[C@H](N)[C@@H]2O)C[C@@H]2O[C@](O)(C[C@@H](O)C[C@@H](O)[C@H](O)CC[C@@H](O)C[C@@H](O)CC(=O)O[C@H]1C)C[C@H](O)[C@H]2C(=O)O [AMPHOTERICIN B]
CC50 at 48 h [1]: 40 µM

CC(=O)N[C@@H]1[C@@H](O)[C@H](O)[C@@H](CO)O[C@H]1O [N-ACETYLGLUCOSAMINE]
inhibition (Plasmodium falciparum [2]): Active
inhibition (Plasmodium falciparum [3]): Active
Activity (Plasmodium falciparum [4]): 0.51
Activity (Plasmodium falciparum [5]): 0.7
Activity (Plasmodium falciparum [6]): 0.8
inhibition (Plasmodium falciparum [7]): Active
Activity (Plasmodium falciparum [8]): 1.32
inhibition (Plasmodium falciparum [9]): Active
Activity (Plasmodium falciparum [10]): 0.87
Activity (Plasmodium falciparum [11]): 0.34
Activity (Plasmodium falciparum [12]): 0.92
Activity (Plasmodium falciparum [13]): 2.14
Activity (Plasmodium falciparum [14]): 0.54
inhibition (Plasmodium falciparum [15]): Active
Activity (Plasmodium falciparum [16]): 1.08
Activity (Plasmodium falciparum [17]): 1
Activity (Plasmodium falciparum [18]): 1.06
Activity (Plasmodium falciparum [19]): 1.04
Activity (Plasmodium falciparum [20]): 0.29
Activity (Plasmodium falciparum [21]): 0.78
Activity (Plasmodium falciparum [22]): 1.12
inhibition (Plasmodium falciparum [23]): inactive
Activity (Plasmodium falciparum [24]): 0.66
Activity (Plasmodium falciparum [25]): 0.88
inhibition (Plasmodium falciparum [26]): Active
Activity (Plasmodium falciparum [27]): 1.52
inhibition (Plasmodium falciparum [28]): inactive
Activity (Plasmodium falciparum [29]): 0.83
Activity (Plasmodium falciparum [30]): 1.18
Activity (Plasmodium falciparum [31]): 0.64
Activity (Plasmodium falciparum [32]): 1.4
Activity (Plasmodium falciparum [33]): 0.86
inhibition (Plasmodium falciparum [34]): inactive
Activity (Plasmodium falciparum [35]): 0.96
Activity (Plasmodium falciparum [36]): 1.33
Activity (Plasmodium falciparum [37]): 1.4
